Assay results pooled from the literature.
Protocols differ between the studies behind these lines.

Compound | method | matrix | time | pH | temperature | solubility
CCOc1ccc2cc(-c3nn(C4CCCCC4)c(N)c3C(N)=O)ccc2n1 |  | PBS |  | pH 6.5 | 25 °C | 88.9 µM
CN1CCC(N2CCCN(c3nccc4[nH]c(-c5ccc(F)c(F)c5)nc34)CC2)CC1 | shake flask | aqueous buffer |  | pH 6.5 |  | > 200 µM
Cc1cc(Nc2ccc(S(F)(F)(F)(F)F)cc2)n2nc(C3CC3)nc2n1 | nephelometry | aqueous buffer |  | pH 6.5 |  | 16 to 32 µM
Cl.Clc1ccc2c(c1)nc(NCCNCc1ccccc1)n2Cc1ccccc1 | shake flask | aqueous buffer | 20 h | pH 6.5 | 25 °C | 25 µM
CCOc1ccc2cc(-c3nn(C(C)(C)C)c(N)c3C(N)=O)cnc2c1 |  | PBS |  | pH 6.5 | 25 °C | 26 µM
Brc1cccc2c(NCc3ccccc3)nc(NCc3ccccc3)nc12 |  | aqueous buffer |  | pH 5 |  | 0.42 µg/mL
NC(=O)c1ccc(N(Cc2ccc(C3CCCCC3)cn2)C(=O)[C@H]2CCN2S(=O)(=O)c2c(F)c(F)c(F)c(F)c2F)cc1O |  | simulated intestinal fluid |  |  |  | 117 µg/mL
CSC[C@H]1O[C@@H](n2cnc3c(N)ncnc32)[C@H](O)[C@@H]1O |  | PBS |  |  |  | 110 µM
O=C(Nc1ccc(S(=O)(=O)N2CCC(Cl)CC2)cc1)c1ccc([N+](=O)[O-])o1 |  | aqueous buffer |  | pH 5 |  | 3.8 µg/mL
Clc1cccc(Nc2nc(NCc3cccc(Br)c3)c3ccccc3n2)c1 |  | aqueous buffer |  | pH 7.4 |  | < 0.01 µg/mL
Cc1cc(Nc2ccc(C(F)(F)F)cc2)n2nc(C(C)(F)F)nc2n1 | nephelometry | aqueous buffer |  | pH 6.5 |  | 70 to 140 µM
Cc1cccc(F)c1N1CCC(N2Cc3cn(CC(C)(F)F)nc3N(Cc3ccccc3C(F)(F)F)C2=O)CC1 |  | aqueous buffer |  | pH 7.4 |  | 10 µM
COc1cccc2c(NCc3ccccc3)nc(NCc3ccccc3)nc12 |  | aqueous buffer |  | pH 7.4 |  | 0.03 µg/mL
COc1cc(OC)cc(N(CCNC(C)C)c2ccc3ncc(-c4cnn(C)c4)nc3c2)c1 |  | aqueous buffer |  | pH 7.65 |  | 150 µg/mL
COc1cc(NC(=O)c2ccc(C3=CCN(C(=N)N)CC3)c(F)c2)ccc1C1=CCN(C(=N)N)CC1 | shake flask | aqueous buffer |  | pH 7.4 |  | 1210 µg/mL
COc1ccnc(CNC(=O)c2cn(Cc3ccc(Cn4ccccc4=O)cc3)nc2C(F)(F)F)c1F |  | FaSSIF | 4 h | pH 6.5 |  | 20 µg/mL
CCOc1ccc2cc(-c3nn(C4CCCCCC4)c(N)c3C(N)=O)cnc2c1 |  | PBS |  | pH 6.5 | 25 °C | 8.5 µM
OCc1n(Cc2ccc3ccccc3c2)cc[n+]1Cc1ccc2ccccc2c1.[Br-] |  | water |  |  |  | < 500 µg/mL
C[C@@H]1CN(c2nc3cc(Cl)ccc3n2Cc2ccccc2)C[C@H](C)N1 | shake flask | aqueous buffer | 20 h | pH 6.5 | 25 °C | 140 µM
Cc1cc2c(cc1C)[n+](Cc1ccc3ccccc3n1)cn2Cc1ccc2ccccc2n1.[Cl-] |  | water |  |  |  | > 500 µg/mL
CC(=O)Oc1ccccc1C(=O)O |  | PBS |  | pH 7.4 |  | 12600 µg/mL
c1ccc(CNc2nc(N3CCNc4ccccc43)nc3ccccc23)cc1 |  | aqueous buffer |  | pH 7.4 |  | 0.02 µg/mL
COc1ccc2cc(-c3nn(C(C)(C)C)c(N)c3C(N)=O)cnc2c1 |  | PBS |  | pH 6.5 | 25 °C | > 100 µM
Cc1c(F)cccc1Nc1nc(NCc2ccccc2)c2ccccc2n1 |  | aqueous buffer |  | pH 6.2 |  | 0.05 µg/mL

Compound | method | matrix | time | pH | temperature | solubility
CCCCOC(=O)c1ccc(N)cc1 |  | PBS |  | pH 7.4 |  | 226 µg/mL
Brc1cccc(Nc2nc(NCc3ccccc3)c3ccccc3n2)c1 |  | aqueous buffer |  | pH 7.4 |  | < 0.01 µg/mL
CNc1nc2ccccc2n2c(-c3cccc(OC)c3)cnc12 | HPLC | ethanol |  |  |  | 500 µg/mL
Nc1cccc(S(=O)(=O)N2CCN(S(=O)(=O)c3ccc4c(c3)OCCO4)CC2)c1 |  | aqueous buffer |  |  |  | 4.1 µg/mL
O=C(NCCN1CCCC1)c1cc(-c2ccc(CN3CCOCC3)cc2)nc2ccc(F)cc12 |  | aqueous buffer |  | pH 7.4 |  | 2800 µM
COc1ccccc1C(=O)Nc1cccc(NC(=O)c2cccc(C)c2)c1 |  | aqueous buffer |  | pH 7.4 |  | 0.47 µM
CN(CCOc1ccc(CC2SC(=O)NC2=O)cc1)c1ccccn1 (stereo not drawn) |  | aqueous buffer |  | pH 7.4 |  | ≥ 144 µM
O=C(Nc1ccc(F)cc1C(=O)O)c1ccc(-c2ccccc2)cc1 | shake flask | aqueous buffer | 24 h | pH 6.5 | 25 °C | 10 µM
O=C(O)Cc1ccccc1Nc1c(Cl)cccc1Cl |  | PBS |  | pH 7.4 |  | 199 µM
CCOC(=O)C1=C(C)NC(C)=C(C(=O)OC)C1c1cccc(Cl)c1Cl (stereo not drawn) |  | FaSSIF | 24 h | pH 7.4 | 37 °C | 40 µg/mL
CCCCCCN1CCCC1=O |  | PBS | 48 h | pH 7.4 | 25 °C | 79000 µM
CC(C)N1CCN(Cc2cnc(-c3cc(-c4cccc5[nH]ccc45)cc4[nH]ncc34)o2)CC1 |  | aqueous buffer |  | pH 10 |  | 1 µg/mL
Cl.c1ccc(Cn2c(N3CCNCC3)nc3cc(-c4cc[nH]n4)ccc32)cc1 | shake flask | aqueous buffer | 20 h | pH 6.5 | 25 °C | 195 µM
Cc1c(F)cccc1NC(=O)Nc1ccc(Cl)c(S(=O)(=O)[C@H]2CCCNC2)c1O |  | aqueous buffer | 4 h | pH 10 |  | 68 µg/mL
Cc1ccc(F)cc1Nc1nc(NCc2ccccc2)c2ccccc2n1 |  | aqueous buffer |  | pH 6.2 |  | 0.07 µg/mL
COc1cccc(OC)c1-c1cc(C(=O)N[C@@H](CC(C)C)C(=O)O)nn1-c1ccnc2cc(Cl)ccc12 |  | aqueous buffer |  | pH 5 |  | 52.9 µg/mL
CCCn1nc(C(=O)N2CCCCC2)c2c1CCC(N1CCc3ccccc3C1)C2 (stereo not drawn) |  | PBS | 16 h | pH 7.4 |  | 713 µM
c1ccc(CNc2nc(N3CCOc4ccccc43)nc3ccccc23)cc1 |  | aqueous buffer |  | pH 6.2 |  | 0.72 µg/mL
O=C(Nc1ccc(C(F)(F)F)cc1)N1CCC(Cc2cccc(Oc3ccc(C(F)(F)F)cn3)c2)CC1 |  | water | 48 h |  | 37 °C | 0.0016 µM
CN1CCN(C[C@H]2CCCN(c3nccc4[nH]c(-c5cc(F)cc(F)c5)nc34)C2)CC1 | shake flask | aqueous buffer |  | pH 6.5 |  | > 200 µM
O=C(c1ccccn1)N(Cc1cccs1)C1(C(=O)NC2CCCCC2)CCCCC1 |  | aqueous buffer |  | pH 5 |  | 5.7 µg/mL
CN1CCN(CC2CCN(c3nccc4[nH]c(-c5cc(F)cc(F)c5)nc34)CC2)CC1 | shake flask | aqueous buffer |  | pH 6.5 |  | > 200 µM
Cc1cc(Nc2ccc(Cl)cc2)n2nc(C(C)(F)F)nc2n1 | nephelometry | aqueous buffer |  | pH 6.5 |  | 77 to 150 µM
COc1cc(/C=C/C(=O)CC(=O)/C=C/c2ccc(O)c(OC)c2)ccc1O | absorbance | water |  |  |  | 0.56 µg/mL
